The results in this text go back to PubChem BioAssay.

A short description of assay [1]: S. cerevisiae growth inhibition in permissive medium (OD615), pilot counter-assay for S. cerevisiae lifespan shortening project, permissive growth control (AID 705;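 active means growth inhibition above 25% in both replicates, a cutoff set 3 SD above the mean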). The note with it: OD615, 24 h, at 10 µM, hits give high values. In a few lines:
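System: engineered DeaD yeast; Medium: permissive raffinose/galactose medium; Compound dosing: 10 µM single dose, 0.25% DMSO; Incubation: 4 h cell pre-growth, 24 h exposure at 30 °C; Technique: OD at 615 nm; Evaluation: growth inhibition from lowered OD615 after 24 h.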

The nature of assay [2]: S. cerevisiae growth inhibition in restrictive medium, OD615, pilot screen, restrictive growth control, yeast lifespan reduction project (AID 706;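 active means growth inhibition above a set limit, 3 SD over mean compound inhibition, in both replicates, cut at about 43% in these data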;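 further: modified DeaD lifespan yeast strain shifted to restrictive glucose medium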). The settings on record: OD615, 48 h, at 10 µM, hits give high values. The method, boiled down:
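Material: modified S. cerevisiae; buffer or medium: CSMM-D glucose medium; doses: one concentration, 10 µM final, 0.25% DMSO; incubation: 48 h compound exposure at 30 °C; detection: optical density at 615 nm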

A short description of assay [3]: doxorubicin toxicity protection in MRP-1 cells – H69AR cells, CellTiter-Glo, duplicate, MRP-1 activator project, pilot screen (AID 807;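 active means viability increase at or above a cutoff of the median across tested compounds plus 3 SD, cut at about 8.5% in these data, passing the limit was not always enough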;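 further: compound pretreatment 18-22 h then 72 h combined with doxorubicin; 0% = doxorubicin alone and 100% = vehicle without doxorubicin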). The note with it: H69AR viability with doxorubicin, CellTiter-Glo luminescence; at 10 µM; hits give high values.
Assay [4] can be described thus: viability of HCT116 without oncogenic beta-catenin – human colon tumor cells, pilot screen (AID 823).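 Further: 0% = wells killed by 20 µM Hyamine and 100% = untreated DMSO cell wells.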 The note with it: HCT116 beta-catenin knockout viability, CellTiter-Glo, 60 h; at 10 µM; hits give low values. For orientation: In ATP-based viability assays light output follows the ATP content of the culture.
The nature of assay [5]: viability of PTEN-null HCT116 cells – cell-based, HCT116 clonal line, CellTiter-Glo, pilot screen (AID 824;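 active means viability at or below 27.92% in each of two runs, the all-compound median minus 4 SD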;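 further: 0% = 20 µM Hyamine control and 100% = vehicle cell control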). The settings on record: HCT116 PTEN-deleted viability, 60 h, at 10 µM, hits give low values.
Assay [6] is described as follows: RAM pathway blockade in budding yeast – dse1pr::URA3 reporter, 5-FOA selection, pilot screen (AID 869;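 active means inhibition over a set limit, the all-compound mean plus 3 SD, in both replicate runs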;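 further: 0% = DMSO wells with no growth and 100% = 10 µM 1-NA-PP1 with full growth; RAM network block rescues cells from 5-FOA so hits raise OD615 growth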). The settings on record: S. cerevisiae dse1pr::URA3 5-FOA growth, OD615, 2 d; at 10 µM; hits give high values; strain carries analog-sensitive mutant Cbk1 kinase.
Assay [7] is described as follows: RAM signaling pathway blockade in yeast – S. cerevisiae, Pdr1DBD-CYC8 efflux-inhibited sensitized strain, primary screen (AID 1298;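 active means RAM network inhibition above 8.4% in each of two replicates, 3 SD over the compound average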;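 further: 0% = DMSO untreated cells without growth and 100% = 10 µM 1-NA-PP1 full growth; higher means more yeast growth rescued from 5-FOA killing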). The note with it: S. cerevisiae cbk1-as DSE1-URA3 strain, 5-FOA growth OD615, 2 d; at 50 µM; hits give high values.

In general, viability refers to a read-out of living cells in per cent, often relative to untreated cells. For orientation: inhibition means the relative decrease from the control value, in per cent.

Unmarked numbers belong to inactive results. Results filed as inconclusive are left out. Calls of active or inactive are those of the source.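 How the source made its calls, unless noted: active means cell viability at or below a set limit in both duplicate runs, the limit being the all-compound median minus 4 SD (cut at about 23% in these data, passing the limit was not always enough); inconclusive means no clear call, values can overlap the other calls; inactive means the rest.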

`Cc1ccc(Cn2ccc(NC(=O)c3cc(C(C)C)on3)n2)cc1`: the figures for the growth inhibition in assay [1] and in assay [2] were -13.5% and 5.14%, respectively. For the same compound, the viability increase in assay [3] is 0.94%. Besides, the figures for the viability in assay [4] and in assay [5] were 97.1% and 95.1%, respectively. Besides, in assay [6], the inhibition was 1.97%. Further, the RAM network inhibition in assay [7] is 4.18%.

As to `Cc1csc(C(C#N)C(=O)c2cc3ccccc3o2)n1` (stereo not drawn), the growth inhibition in assay [1] is -21.6%; in assay [2], -8.8%. Also, the viability increase in assay [3] was -0.75%. Also, the viability in assay [4] is 93.7%; in assay [5], 85.3%. The inhibition in assay [6] is 2.67%. Also, the RAM network inhibition in assay [7] was 0.32%.

As to `O=C(Nc1c(F)cc(F)cc1Br)c1cc(-c2ccc(O)cc2)on1`, the growth inhibition was -17.7% in assay [1] and 5.22% in assay [2]. The viability increase in assay [3] was -4.92%. Besides, the values for the viability in assay [4] and in assay [5] were 92% and 85.4%, respectively. Further, the inhibition in assay [6] was 0.53%. Further, the RAM network inhibition in assay [7] is -0.21%.

Turning to `CCCN(CCC)C(=O)CCS(=O)(=O)c1cccc2nsnc12`, the growth inhibition in assay [1] was -9.5%; in assay [2], -18.6%. In addition, the viability increase in assay [3] was -1.95%. Besides, the viability was 96.3% in assay [4] and 98.2% in assay [5]. Besides, the inhibition in assay [6] is 1.15%. The RAM network inhibition in assay [7] was 2.25%.

`N=C1C(c2nc3ccccc3c(=O)[nH]2)=C(O)CN1CCc1ccccc1`: the growth inhibition is 2.17% in assay [1] and -7.82% in assay [2]. In addition, in assay [3], the viability increase is -3.19%. Moreover, the viability in assay [4] is 93.6%; in assay [5] it was 87.2%. Moreover, in assay [6], the inhibition is 0.995%. The RAM network inhibition in assay [7] is 3.92%.

Take `COc1ccc(C2C(C(=O)Nc3ccc(F)cc3)=C(C)Nc3nc(CCCO)nn32)cc1` (stereo not drawn): the growth inhibition is -0.24% in assay [1] and -1.29% in assay [2]. The viability increase in assay [3] is -1.2%. For the same compound, the viability in assay [4] is 96.6%; in assay [5] it was 100%. In addition, the inhibition in assay [6] was 0.24%. In assay [7], the RAM network inhibition is 0.37%.

Turning to `CC(=O)Nc1nnc(SCC(=O)NCCOc2ccccc2)s1`, the growth inhibition in assay [1] is -0.45%; in assay [2], -7.88%. Also, the viability increase in assay [3] is -0.85%. Further, the viability in assay [4] was 98.9%; in assay [5] it was 96.7%. Moreover, the inhibition in assay [6] is 0.52%. Besides, the RAM network inhibition in assay [7] was 4.66%.

In the case of `O=C(NCc1ccco1)N1c2ccccc2Sc2ccccc21`, the growth inhibition in assay [1] is -12.9%; in assay [2], -8.64%. Also, the viability increase in assay [3] is -4.68%. Besides, the viability in assay [4] was 88%; in assay [5], 91.6%. Besides, the inhibition in assay [6] is 0.805%. Besides, the RAM network inhibition in assay [7] was 4.32%.

As for `O=C(NC(Cc1ccc2c(c1)OCO2)C(=O)N1CCCC1C(=O)O)c1ccccc1` (stereo not drawn), the figures for the growth inhibition in assay [1] and in assay [2] were -2.82% and 0.59%, respectively. Moreover, the viability increase in assay [3] was 0.05%. In addition, the figures for the viability in assay [4] and in assay [5] were 95.1% and 98.1%, respectively. Also, the inhibition in assay [6] was 0.125%. The RAM network inhibition in assay [7] is 6.49%.

On to `N#Cc1c(-c2ccco2)c2c([nH]c1=S)CCCC2`, for which the results for the growth inhibition in assay [1] and in assay [2] were 6.88% and -0.73%, respectively. Also, the viability increase in assay [3] was -3.4%. Moreover, the viability in assay [4] is 105%; in assay [5], 93.8%. In addition, in assay [6], the inhibition was 1.57%. In assay [7], the RAM network inhibition was 1.82%.

With `O=C(CCc1nc2ccccc2[nH]1)NC1CCCCC1`, the values for the growth inhibition in assay [1] and in assay [2] were -16.3% and -17.4%, respectively. Also, the viability increase in assay [3] was -0.01%. Further, the viability in assay [4] was 102%; in assay [5], 96.9%. For the same compound, the inhibition in assay [6] is 1.21%. Also, the RAM network inhibition in assay [7] was 1.28%.

Take `Oc1cc(Cc2ccccc2)cnc1CN1CCCCC1`: the values for the growth inhibition in assay [1] and in assay [2] were -10.9% and 2.06%, respectively. Moreover, in assay [3], the viability increase was -1%. Moreover, the figures for the viability in assay [4] and in assay [5] were 95.6% and 98%, respectively. Further, the inhibition in assay [6] was 0.305%. Further, in assay [7], the RAM network inhibition is 3.35%.

As for `CCOC(=O)N(C)OC(=O)Nc1ccc(Cl)c(Cl)c1`, the values for the growth inhibition in assay [1] and in assay [2] were -17.1% and -20.5%, respectively. In addition, the viability increase in assay [3] is -0.16%. Also, the viability in assay [4] is 95.6%; in assay [5] it was 90.8%. Moreover, the inhibition in assay [6] was 0.52%. Moreover, the RAM network inhibition in assay [7] was 5.93%.

Consider `Brc1cccc(-c2nnc(SCc3ccon3)n2-c2ccccc2)c1`, for which the growth inhibition was -5.09% in assay [1] and 3.47% in assay [2]. Moreover, in assay [3], the viability increase was -5.94%. Moreover, the viability is 92.3% in assay [4] and 78.7% in assay [5]. Besides, the inhibition in assay [6] is 1.46%. Moreover, the RAM network inhibition in assay [7] is 0.07%.

`Cc1ccc(OCCN2CCCCCC2)c(C)c1`: the results for the growth inhibition in assay [1] and in assay [2] were -6.26% and 2.46%, respectively. Besides, in assay [3], the viability increase was -3.81%. Moreover, the viability in assay [4] was 71.1%; in assay [5], 70.4%. Also, the inhibition in assay [6] was 1.21%. Also, in assay [7], the RAM network inhibition is 2.8%.

In the case of `CCC(C)C1C(C#N)=C(N)OC2=C1C(=O)CC(C)(C)C2` (stereo not drawn), the growth inhibition in assay [1] is -10.1%; in assay [2], -15.1%. Further, the viability increase in assay [3] was -3.48%. In addition, the viability was 103% in assay [4] and 86.5% in assay [5]. For the same compound, in assay [6], the inhibition is 1.31%. In addition, the RAM network inhibition in assay [7] was 6.21%.

For the compound `CCOC(=O)C1C(C)N=C2SCC(=O)N2C1c1cccc(Br)c1` (stereo not drawn), the results for the growth inhibition in assay [1] and in assay [2] were 9.43% and 51.2% (active), respectively. Further, the viability increase in assay [3] is -0.84%. The viability was 86.4% in assay [4] and 93.2% in assay [5]. Moreover, the inhibition in assay [6] is 0.36%. Moreover, in assay [7], the RAM network inhibition was 3.99%.

As to `Cn1c(=O)c2c(nc(CN3CCN(CCO)CC3)n2Cc2ccccc2Cl)n(C)c1=O`, the values for the growth inhibition in assay [1] and in assay [2] were 4.8% and -2.67%, respectively. In assay [3], the viability increase is -3.91%. The viability was 98.2% in assay [4] and 96.2% in assay [5]. For the same compound, the inhibition in assay [6] was 0.875%. In addition, the RAM network inhibition in assay [7] was 4.94%.

Consider `O=C(NCc1cccnc1)NC1(C(F)(F)F)Oc2ccc(Cl)cc2O1` (stereo not drawn), for which the results for the growth inhibition in assay [1] and in assay [2] were -2.96% and -8.97%, respectively. For the same compound, the viability increase in assay [3] was -6.19%. In addition, the figures for the viability in assay [4] and in assay [5] were 52.6% and 58.7%, respectively. Also, the inhibition in assay [6] is 0.4%. Moreover, the RAM network inhibition in assay [7] is 0.63%.

Take `N#CCc1nc2n(n1)Cc1ccccc1-2`: the growth inhibition in assay [1] was -6.24%; in assay [2], -25.7%. In assay [3], the viability increase is 0.02%. Further, the viability in assay [4] was 105%; in assay [5], 96.8%. Further, in assay [6], the inhibition was 3.54%. Also, the RAM network inhibition in assay [7] was 2.06%.

With `O=C(Cn1cc2c(n1)CCCC2)Nc1ccccc1Br`, the growth inhibition was -13% in assay [1] and -9.29% in assay [2]. In assay [3], the viability increase is -2.82%. Moreover, the viability was 95.7% in assay [4] and 86.7% in assay [5]. For the same compound, the inhibition in assay [6] was 1.64%. The RAM network inhibition in assay [7] is 1.15%.

Consider `Cc1ccc(C2CC(c3cccc(C)c3)n3ncnc3N2)cc1` (stereo not drawn), for which the results for the growth inhibition in assay [1] and in assay [2] were 3.83% and 15.5%, respectively. In addition, in assay [3], the viability increase is -0.97%. Moreover, the viability in assay [4] was 85.7%; in assay [5], 86.1%. For the same compound, the inhibition in assay [6] was 0.45%. In addition, the RAM network inhibition in assay [7] was 4.74%.

For the compound `C=CCn1c(SCCOC)nc2c1c(=O)[nH]c(=O)n2C`, the growth inhibition was 2.12% in assay [1] and 0.43% in assay [2]. Further, the viability increase in assay [3] is -2.47%. Moreover, the viability is 99% in assay [4] and 95% in assay [5]. In addition, the inhibition in assay [6] was 0.665%. The RAM network inhibition in assay [7] was -0.26%.

Turning to `CN(C)S(=O)(=O)c1ccc(C(=O)OCCCN=C2NS(=O)(=O)c3ccccc32)cc1`, the growth inhibition was -13% in assay [1] and -15.2% in assay [2]. The viability increase in assay [3] is 0.05%. For the same compound, the values for the viability in assay [4] and in assay [5] were 109% and 102%, respectively. In addition, the inhibition in assay [6] was 0.955%. Also, the RAM network inhibition in assay [7] was 2.94%.
